Active and inactive are the calls of the source. The rule behind the calls is not given here.
Tests used:
MDA-MB-231 [1] = test: Antiproliferative activity against human MDA-MB-231 cells assessed as cell growth inhibition at 10 uM incubated for 48 hr by MTT assay; format: functional
Method in brief: (§1)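 Cells in RPMI with 10% FBS, 1% pen/strep at 37 °C, 5% CO2. […] MTT 0.5 mg ml⁻¹ for 2 h, formazan dissolved in DMSO, A570; viability = OD treated/OD control × 100. Triplicate.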

Tubulin (Homo sapiens) [2] = target: T1, Tubulin (Homo sapiens) (UniProt P68371+Q9H4B7+P0DPH7+P68366+Q13509+Q71U36+P04350+Q3ZCM7+P07437+P68363+Q9BQE3+Q6PEY2+Q13885+Q9BVA1+Q9BUF5); test: Inhibition of tubulin polymerization in human A549 cells assessed as inhibition of microtubule spindle formation with irregular morphology at 13 uM incubated for 24 hrs by immunofluorescence assay; format: cell-based
Method in brief: (§2)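 Fixed in 3.7% paraformaldehyde, permeabilised with 0.1% Triton X-100, blocked with 1% BSA 1 h, anti-β-tubulin mouse mAb overnight at 4 °C, Alexa Fluor 488 secondary, DAPI; fluorescence microscopy.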

Tubulin (Sus scrofa) [3] = target: T2, Tubulin (Sus scrofa) (UniProt P02554+P02550); test: Inhibition of porcine Tubulin polymerization assessed as increase in AUC by measuring fluorescence at 15 uM incubated for 1 hr by fluorescence microscopy; format: protein assay
T2 sequence (P02550 whole entry, looked up): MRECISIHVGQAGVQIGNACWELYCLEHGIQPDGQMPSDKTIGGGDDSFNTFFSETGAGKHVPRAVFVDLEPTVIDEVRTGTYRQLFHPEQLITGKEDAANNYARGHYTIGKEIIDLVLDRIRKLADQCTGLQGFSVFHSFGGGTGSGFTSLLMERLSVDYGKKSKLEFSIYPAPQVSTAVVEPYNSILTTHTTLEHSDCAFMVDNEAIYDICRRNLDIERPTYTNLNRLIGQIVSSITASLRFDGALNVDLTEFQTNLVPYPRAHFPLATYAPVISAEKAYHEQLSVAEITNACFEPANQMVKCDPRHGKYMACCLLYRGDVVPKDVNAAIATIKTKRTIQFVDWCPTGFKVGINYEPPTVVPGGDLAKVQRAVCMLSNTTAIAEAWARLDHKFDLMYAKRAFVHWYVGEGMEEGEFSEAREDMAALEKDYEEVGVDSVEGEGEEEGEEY
T2 sequence (P02554 whole entry, looked up): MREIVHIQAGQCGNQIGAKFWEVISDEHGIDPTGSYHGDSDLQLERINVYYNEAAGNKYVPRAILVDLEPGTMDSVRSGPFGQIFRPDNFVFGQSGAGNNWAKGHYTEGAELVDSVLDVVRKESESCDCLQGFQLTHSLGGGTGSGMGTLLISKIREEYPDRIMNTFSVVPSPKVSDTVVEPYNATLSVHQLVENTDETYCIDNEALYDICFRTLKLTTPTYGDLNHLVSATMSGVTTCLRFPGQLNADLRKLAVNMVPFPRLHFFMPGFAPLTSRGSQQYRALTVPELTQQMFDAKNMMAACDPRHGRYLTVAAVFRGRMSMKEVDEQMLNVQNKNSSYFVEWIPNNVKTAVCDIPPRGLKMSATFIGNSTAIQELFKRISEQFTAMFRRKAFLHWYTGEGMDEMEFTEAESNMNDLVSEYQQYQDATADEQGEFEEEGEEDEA

MDA-MB-231 [4] = test: Antiproliferative activity against human MDA-MB-231 cells assessed as cell growth inhibition incubated for 48 hr by MTT assay; format: functional, cell-based
Method in brief: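 MTT titration: cells seeded 1×10^4/well for 24 h, then treated 48 h at 37 °C, 5% CO2 with 2.5, 5, 10, 20 μM. MTT 0.5 mg ml⁻¹ for 2 h, formazan in DMSO read at 570 nm; viability relative to 0.1% DMSO control. IC50 is the mean of three replicate experiments ± SD.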

MCF7 [5] = test: Antiproliferative activity against human MCF7 cells assessed as cell growth inhibition at 10 uM incubated for 48 hr by MTT assay; format: functional; method in brief: as §1
MCF7 [6] = test: Antiproliferative activity against human MCF7 cells assessed as cell growth inhibition incubated for 48 hr by MTT assay; conditions: MCF7, 48 h
A549 [7] = test: Antiproliferative activity against human A549 cells assessed as cell growth inhibition at 10 uM incubated for 48 hr by MTT assay; format: functional; method in brief: as §1
Tubulin = test: Inhibition of tubulin polymerization in human MCF7 cells by ELISA; format: cell-based
[8] = Antiproliferative activity against human F180 cells assessed as cell growth inhibition at 10 uM incubated for 48 hr by MTT assay; format: toxicity, cell-based; conditions: f180, 48 h; method in brief: as §1
A549 [9] = test: Antiproliferative activity against human A549 cells assessed as cell growth inhibition incubated for 48 hr by MTT assay; conditions: A549, 48 h
Tubulin (Homo sapiens) [10] = target: T1, Tubulin (Homo sapiens); test: Inhibition of tubulin polymerization in human A549 cells assessed as inhibition of microtubule spindle formation with irregular morphology at 9 uM incubated for 24 hrs by immunofluorescence assay; format: cell-based; method in brief: as §2
MCF7 [11] = test: Induction of apoptosis in human MCF7 cells assessed as Bax level at 6 uM incubated for 24 hrs by ELISA; format: functional
Method in brief: (§3)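 MCF-7 in RPMI1640 with 10% FBS, exposed to 6 μM for 24 h, lysed in cell extraction buffer, lysate diluted in standard diluent; Bax (pg ml⁻¹) and Bcl2 (ng ml⁻¹) measured by ELISA. Mean of three replicates ± SD.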

Tubulin (Sus scrofa) [12] = target: T2, Tubulin (Sus scrofa); test: Inhibition of porcine Tubulin polymerization assessed as decrease in AUC by measuring fluorescence at 15 uM incubated for 1 hr by fluorescence microscopy; format: protein assay
Method in brief: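 Porcine tubulin at 2 mg ml⁻¹ in 80 mM PIPES, 2 mM MgCl₂, 0.5 mM EGTA pH 6.9, with 10 μM fluorescent reporter, 1 mM GTP and 15% glycerol, in a pre-warmed plate. […] Fluorescence (ex 360, em 450 nm) read once per min for 60 min at 37 °C. Area under the curve scored against the untreated control, taken as 100%.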

MCF7 [13] = test: Cell cycle arrest in human MCF7 assessed as accumulation at pre G phase at 6 uM incubated for 24 hrs by propidium iodide staining flow cytometry; format: functional
Method in brief: (§4)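 MCF-7 cells exposed to 6 μM for 24 h, DMSO vehicle control. Cells harvested, fixed in 70% ethanol on ice 15 min, then stained 1 h at room temperature with PI solution containing 0.1 mg mL⁻¹ RNaseA and 0.05% Triton X-100. DNA content read by flow cytometry; percentage of cells in each phase.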

MCF7 [14] = test: Induction of apoptosis in human MCF7 cells assessed as early apoptotic cells at 6 uM incubated for 24 hrs by Annexin V-FITC/propidium iodide staining based flow cytometry (reference value: 0.55 %); format: functional
MCF7 [15] = test: Induction of apoptosis in human MCF7 cells assessed as necrotic cells at 6 uM incubated for 24 hrs by Annexin V-FITC/propidium iodide staining based flow cytometry (reference value: 0.76 %); format: functional
MCF7 [16] = test: Cell cycle arrest in human MCF7 assessed as accumulation at G1 phase at 6 uM incubated for 24 hrs by propidium iodide staining flow cytometry; format: functional; method in brief: as §4
MCF7 [17] = test: Induction of apoptosis in human MCF7 cells assessed as Bcl-2 level at 6 uM incubated for 24 hrs by ELISA; format: functional; method in brief: as §3
MCF7 [18] = test: Induction of apoptosis in human MCF7 cells assessed as Caspase-9 level at 6 uM incubated for 24 hrs by ELISA; format: functional
Method in brief: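 MCF-7 cells incubated with or without 6 μM for 24 h, washed in PBS, lysed; caspase-9 in lysates quantified by ELISA kit (ng ml⁻¹). Mean of three replicates ± SD.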

MCF7 [19] = test: Cell cycle arrest in human MCF7 assessed as accumulation at S phase at 6 uM incubated for 24 hrs by propidium iodide staining flow cytometry; format: functional; method in brief: as §4
MCF7 [20] = test: Cell cycle arrest in human MCF7 assessed as accumulation at G2/M phase at 6 uM incubated for 24 hrs by propidium iodide staining flow cytometry; format: functional; method in brief: as §4
MCF7 [21] = test: Induction of apoptosis in human MCF7 cells assessed as late apoptotic cells at 6 uM incubated for 24 hrs by Annexin V-FITC/propidium iodide staining based flow cytometry (reference value: 0.17 %); format: functional
[22] = Homo sapiens, MDA-MB-231, 48 h, read-out: IC50

SMILES | inhibition at 10 µM (MDA-MB-231 [1]) [%] | inhibition (Tubulin (Sus scrofa) [3]) | inhibition at 10 µM (MCF7 [5]) [%] | IC50 (MCF7 [6]) [µM] | inhibition at 10 µM (A549 [7]) [%] | IC50 (Tubulin) [µM] | Activity [8] | IC50 (A549 [9]) [µM] | IC50 (MDA-MB-231 [4]; [22]) [µM] | further results
COc1cc2c(=O)c(C(=O)c3ccc(F)cc3)cn(CC(=O)Nc3ccc(F)c(F)c3)c2cc1OC | 80 | Active | 50 | 12 | 20 | 13.1 | Toxic | 13.2 | – | inhibition (Tubulin (Homo sapiens) [2]): Active; IC50 (MDA-MB-231 [4]; time 48 hrs): 14.1 µM
COc1ccc(C(=O)c2cn(CC(=O)Nc3ccc(F)cc3)c3cc(OC)c(OC)cc3c2=O)cc1 | 50 | Active | 50 | 11 | 50 | 12.8 | Toxic | 9.4 | 19.5 | inhibition (Tubulin (Homo sapiens) [10]): Active
CCOc1ccc(C2C3=C(CCCC3=O)Nc3c2c(C)nn3-c2nc(C)cc(C)n2)cc1OC (stereo not given) | 40 | – | 40 | 23.2 | 40 | – | Toxic | > 20 | > 23 | –
CC(=O)O[C@H]1C(=O)[C@@]2(C)[C@H]([C@H](OC(=O)c3ccccc3)[C@]3(O)C[C@H](OC(=O)[C@H](O)[C@@H](NC(=O)c4ccccc4)c4ccccc4)C(C)=C1C3(C)C)[C@]1(OC(C)=O)CO[C@@H]1C[C@@H]2O [PACLITAXEL] | – | – | – | 0.0061 | – | – | – | 0.015 | 0.0193 | –
COc1ccc(C2CC(O)=Nc3c2ncn3-c2cccc(C(F)(F)F)c2)cc1O (stereo not given) | 60 | – | 50 | – | 40 | – | Toxic | – | – | Activity (MCF7 [11]): 207.6 pg/mL; inhibition (Tubulin (Sus scrofa) [12]): Active; Activity (MCF7 [13]): 1.48%; Activity (MCF7 [14]): 5.96%; Activity (MCF7 [15]): 7.11%; Activity (MCF7 [16]): 53.91%; Activity (MCF7 [17]): 2.1 ng/mL; Activity (MCF7 [18]): 13.7 ng/mL; Activity (MCF7 [19]): 42.71%; Activity (MCF7 [20]): 3.38%; Activity (MCF7 [21]): 14.29%

— ChEMBL document CHEMBL5108041, “Identification and validation of novel microtubule suppressors with an imidazopyridine scaffold through structure-based virtual screening and docking” (RSC Med Chem, 2022)
